Experimental data taken from ChEMBL document CHEMBL1139941, “Development of 6-benzyl substituted 4-aminocarbonyl-1,4-diazepane-2,5-diones as orally active human chymase inhibitors” (Bioorg Med Chem Lett, 2007).

Legend:
[1] = Stability in aqueous solution in pH 7 at 10 uM; assay type: physicochemical
Summary of the method: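 Compound at 10 µM incubated at 37 °C in 0.1 M phosphate buffer, pH 7.0, sampled at 0, 4 and 8 h; fraction remaining quantified by HPLC and reported as half-life.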

Mus musculus [2] = assay: Inhibition of DNFB-induced ear edema in mouse chronic dermatitis model at 10 mg/kg, ip after 24 hrs relative to control; assay type: functional; conditions: route intraperitoneal
Summary of the method: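 Chronic dermatitis in mice induced by repeated DNFB painting; intraperitoneal dosing at 10 mg/kg once daily over the experimental period. Ear thickness measured 24 h after sixth DNFB application, expressed as inhibition ratio against vehicle group; Student's t test.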

Chymase = target: T1, Chymase (Homo sapiens, UniProt P23946); assay: Inhibition of human recombinant chymase
T1 sequence (P23946 whole entry): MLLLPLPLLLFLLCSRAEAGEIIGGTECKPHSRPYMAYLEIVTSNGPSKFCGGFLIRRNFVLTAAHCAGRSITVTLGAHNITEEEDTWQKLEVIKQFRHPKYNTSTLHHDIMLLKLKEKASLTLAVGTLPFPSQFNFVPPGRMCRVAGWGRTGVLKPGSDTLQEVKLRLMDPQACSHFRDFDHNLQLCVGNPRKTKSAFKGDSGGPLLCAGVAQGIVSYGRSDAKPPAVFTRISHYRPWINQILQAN

Mus musculus [3] = assay: Inhibition of DNFB-induced ear edema in mouse chronic dermatitis model at 10 mg/kg, po after 24 hrs relative to control; assay type: functional
Summary of the method: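 Mouse chronic dermatitis model: DNFB painted repeatedly; compound dosed orally at 10 mg/kg once daily throughout the experimental period. Ear thickness read 24 h after the sixth DNFB painting; inhibition ratio calculated versus vehicle, significance by Student's t test.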

[4] = Inhibition of human elastase
[5] = Inhibition of bovine alpha chymotrypsin; set-up: species or system Bos taurus
Cathepsin G = target: T2, Cathepsin G (Homo sapiens, UniProt P08311); assay: Inhibition of human cathepsin G
T2 sequence (P08311 whole entry): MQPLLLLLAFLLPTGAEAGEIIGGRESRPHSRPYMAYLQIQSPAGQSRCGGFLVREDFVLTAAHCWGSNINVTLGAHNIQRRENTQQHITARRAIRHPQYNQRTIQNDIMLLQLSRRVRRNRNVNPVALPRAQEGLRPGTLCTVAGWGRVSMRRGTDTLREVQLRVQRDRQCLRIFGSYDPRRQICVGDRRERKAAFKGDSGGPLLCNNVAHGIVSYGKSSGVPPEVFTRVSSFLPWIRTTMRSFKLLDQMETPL

[6] = Inhibition of bovine trypsin; set-up: species or system Bos taurus

Compound `COc1ccc(Cl)cc1CC1CNC(=O)CN(C(=O)NCc2ccccc2)C1=O` (racemic) has a half-life at 10 µM [1] of 6.8 h.

In the case of `C[C@]12C=CC(=O)C=C1CC[C@@H]1[C@@H]2[C@@H](O)C[C@@]2(C)[C@H]1CC[C@]2(O)C(=O)CO` [PREDNISOLONE], the inhibition in vivo at 10 mg/kg (Mus musculus [2]) is reported as 54.6%.

For `COc1ccc(Cl)cc1CC1CNC(=O)CN(C(=O)NC(c2ccccc2)c2ccccc2)C1=O` (racemic), the half-life at 10 µM [1] was 16.5 h and the IC50 (Chymase) was > 100 µM.

For `CC[C@@H](NC(=O)N1CC(=O)NC[C@@H](Cc2cc(Cl)ccc2OC)C1=O)c1ccc(C(=O)O)c(N)c1`, the inhibition in vivo at 10 mg/kg (Mus musculus [3]) was 29.7%, the IC50 [4] was > 100 µM and the IC50 [5] was > 100 µM. The IC50 (Cathepsin G) was 16 µM, the IC50 [6] was > 100 µM and the half-life at 10 µM [1] was 6.7 h.

In the case of `CC[C@@H](NC(=O)N1CC(=O)NC[C@H](Cc2cc(Cl)ccc2OC)C1=O)c1ccc(C(=O)O)c(N)c1`, the inhibition in vivo at 10 mg/kg (Mus musculus [3]) is reported as 35.8%, the IC50 [4] is reported as > 100 µM and the IC50 [5] is reported as 23 µM. The IC50 (Cathepsin G) was 28 µM, the IC50 [6] was > 100 µM and the half-life at 10 µM [1] was 6.1 h.

Compound `CCCC(NC(=O)N1CC(=O)NCC(Cc2cc(Cl)ccc2OC)C1=O)c1ccccc1` (centres undefined) has a half-life at 10 µM [1] of 7.6 h.

`COc1ccc(Cl)cc1CC1CNC(=O)CN(C(=O)NC(c2ccccc2)C(C)C)C1=O` (centres undefined) showed a half-life at 10 µM [1] of 8 h.

In the case of `COc1ccc(Cl)cc1CC1CNC(=O)CN(C(=O)N(C)Cc2ccccc2)C1=O` (racemic), the half-life at 10 µM [1] is reported as > 48 h and the IC50 (Chymase) is reported as > 100 µM.

Work on `COc1ccc(Cl)cc1CC1CNC(=O)CN(C(=O)NCCc2ccccc2)C1=O` (racemic) yielded a half-life at 10 µM [1] of 12.9 h.

Compound `CCC(NC(=O)N1CC(=O)NCC(Cc2cc(Cl)ccc2OC)C1=O)c1ccccc1` (centres undefined) has a half-life at 10 µM [1] of 6.3 h.

For `CC[C@@H](NC(=O)N1CC(=O)NC[C@@H](Cc2cc(Cl)ccc2OC)C1=O)c1cccc(C(=O)O)c1`, the inhibition in vivo at 10 mg/kg (Mus musculus [3]) was 22.9%, the IC50 [4] was > 100 µM and the IC50 [5] was 56 µM. The IC50 (Cathepsin G) was 8 µM, the IC50 [6] was > 100 µM and the half-life at 10 µM [1] was 7.4 h.

`COc1ccc(Cl)cc1CC1CNC(=O)CN(C(=O)NC(C)c2ccccc2)C1=O` (centres undefined) showed a half-life at 10 µM [1] of 6.2 h.
